# From PubChem
# Shown are actives, neighbours in structure and some others; about 4.8% of the full set was active somewhere.
# ALR H2O2 inh – inhibitors of human ALR sulfhydryl oxidase, primary screen, biochemical, H2O2 detection, HRP-luminol luminescence, single point; FAD-linked sulfhydryl oxidase ALR (Homo sapiens), P55789; purified ALR, DTT oxidation; inhibition, % (no concentration beside the values); actives 3.8% (n = 290,000); AID 485317, 2010;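 active = mean replicate inhibition above about 79%, with every replicate also reaching it, limit read from the data; inconclusive = only one of the two criteria met; inactive = mean below limit and not every replicate reaching it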
# Target sequence (P55789 whole entry, looked up): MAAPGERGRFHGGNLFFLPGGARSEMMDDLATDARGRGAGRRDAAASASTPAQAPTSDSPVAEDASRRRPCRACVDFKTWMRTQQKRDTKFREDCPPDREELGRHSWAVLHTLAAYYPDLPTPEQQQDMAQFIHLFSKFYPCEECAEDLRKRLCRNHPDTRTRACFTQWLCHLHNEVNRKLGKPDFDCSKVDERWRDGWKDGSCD
# ATG4B inh – ATG4B protease inhibitors, primary screen, biochemical, fluorescence, uHTS. inhibition, % at 8.33 µM. Cysteine protease ATG4B (Homo sapiens), Q9Y4P1. AID 504462, 2011. ATG4B cleavage of LC3-PLA2, NBD-HPC fluorescence, 1 h. actives 0.51% (n = 340,000); in the data active = inhibition above about 40%
# Target sequence (Q9Y4P1 whole entry, looked up): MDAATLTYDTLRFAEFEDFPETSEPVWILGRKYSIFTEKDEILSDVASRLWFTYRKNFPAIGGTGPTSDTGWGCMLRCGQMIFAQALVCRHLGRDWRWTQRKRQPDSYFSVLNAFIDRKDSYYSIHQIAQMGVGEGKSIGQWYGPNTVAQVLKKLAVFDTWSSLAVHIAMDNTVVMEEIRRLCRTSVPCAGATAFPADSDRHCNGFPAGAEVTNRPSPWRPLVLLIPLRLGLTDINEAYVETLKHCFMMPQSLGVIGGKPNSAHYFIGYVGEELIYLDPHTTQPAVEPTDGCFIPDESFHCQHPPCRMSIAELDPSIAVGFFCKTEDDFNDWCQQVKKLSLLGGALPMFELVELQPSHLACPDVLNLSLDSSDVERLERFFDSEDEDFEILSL
# NLRP3 yeast inh – NALP3 inflammasome inhibitors in reconstituted yeast, primary screen, luminescence, uHTS; Yeast reconstituted NLRP3/ASC/caspase-1, beta-gal luminescence, 24 h; inhibition, % at 10 µM; actives 0.39% (n = 330,000);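 active = inhibition of 50% or more; inactive = inhibition below 50%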
# UCH37 inh – inhibitors of human UCH37 deubiquitinase, primary screen, biochemical, Ub-AMC cleavage, fluorescence; inhibition, % (test concentration not listed); purified proteasome/UCH37; actives 0.33% (n = 330,000); Ubiquitin carboxyl-terminal hydrolase isozyme L5 (Homo sapiens), Q9Y5K5; AID 588478, 2011;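 active = mean inhibition over replicate wells above about 20%, limit read from the data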
#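 Test system – human UCH37 enzyme supplied as purified proteasome complex · Incubation – 30 min preincubation with enzyme, 25 min cleavage at room temperature · Detection – AMC fluorescence from Ub-AMC cleavage, excitation 355 nm, emission 460 nm · Benchmarks – no-proteasome wells (full inhibition) and compound-free wells (no inhibition)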
# Calb FLC – C. albicans growth inhibition with fluconazole, primary screen, CaCi-2 strain, Alamar Blue fluorescence; C. albicans CaCi-2 (fluconazole-resistant clinical isolate) + fluconazole, 48 h; growth inhibition, % (no concentration beside the values); actives 0.57% (n = 300,000); AID 1979, 2009;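 active = growth inhibition above about 58% in most replicates, limit read from the data, passing the limit was not always enough; inconclusive = exactly half the replicates above a set limit; inactive = most replicates below a set limit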;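 note: all wells also contain fluconazole at 8 µg/ml as a sub-toxic cotreatment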
# NALP1 yeast inh – NALP1 inflammasome inhibitors in reconstituted yeast, colorimetric, S. cerevisiae, triplicate retest; actives 0.61% (n = 280,000); S. cerevisiae NALP1/ASC/caspase-1 growth, X-gal OD620, 72 h; inhibition, % at 10 µM; in the data active = inhibition mostly above about 24%, no sharp cut-off; inactive = mostly below about 32%
# A number is an active result; i = inactive; ? = inconclusive; nt = not tested or not shown; ! = a repeat was not active.
SMILES,ALR H2O2 inh,ATG4B inh,NLRP3 yeast inh,UCH37 inh,Calb FLC,NALP1 yeast inh
CC(=O)Nc1ccc(N2CCCCC2)cc1,99,i,i,i,i,i
COc1cc(/C=C/c2nc3ccccc3s2)cc(OC)c1O,94.6,i,i,i,i,i
CCOc1ccc(C(=O)NN=Cc2cc([N+](=O)[O-])cs2)cc1,nt,nt,nt,i,nt,nt
CC(C)(C)c1ccc(C=NNc2nncn2N)cc1,nt,nt,nt,i,nt,nt
CC(=NNC(=O)c1ccc(NS(=O)(=O)c2cccs2)cc1)c1ccc2ccccc2c1,nt,nt,nt,i,nt,nt
Cc1ccc(CN2CCN(Cc3cnc(N4CCOCC4)s3)CC2CCO)o1 (centres undefined),i,i,i,i,i,25.8
N#C/C(=N\O)c1nc(-c2ccccc2)cs1,89!,i,i,nt,i,i
CCC(C=NNC(=O)CCCCC(=O)NN=CC(CC)CC)CC,nt,nt,nt,i,nt,nt
COc1cccc(/C=C2\SC(=O)N(CC(=O)NCCCn3ccnc3)C2=O)c1,99,i,i,i,i,i
O=C(Nc1ncc([N+](=O)[O-])s1)c1ccccc1Br,97,i,i,i,i,i
CCN(c1ccc(NC(=O)c2cccc(S(=O)(=O)N3CCN(C)CC3)c2)cc1)C(C)C,99,i,i,i,i,i
O=C(CCN1CCN(c2ccccc2)CC1)NN=Cc1ccc(O)c(O)c1O,nt,nt,nt,i,nt,nt
Cc1cc(N/N=C/c2ccc(O)cc2)c2cccc(C)c2n1,100,i,i,nt,i,i
c1ccc(-c2cnc(CSc3ncnc4sccc34)o2)cc1,i,i,i,i,i,i
Nc1cc(C(F)(F)F)ccc1NCCc1ccccn1,98.2,i,i,i,i,i
Cc1ccc(C(=O)NN=Cc2ccc(-c3ccccc3[N+](=O)[O-])o2)cn1,nt,nt,nt,i,nt,nt
Cc1cc(NC(=O)CSc2c[nH]c3ccccc23)no1,99,i,i,i,i,i
O=C(CCN1CCN(c2ccccc2)CC1)NN=Cc1ccccc1O,nt,nt,nt,i,nt,nt
C=CCn1c(-c2cccc([N+](=O)[O-])c2)n[nH]c1=S,96.2,i,i,i,i,i
Cc1ccc(NC(=O)OCCN2CCN(Cc3ccccc3)CCC2=O)cc1,92,i,i,i,i,i
Cc1cccc(C)c1N1CCN(c2n[nH]c(N)n2)CC1,96,i,i,i,i,i
CCn1c(C)cc(/C=C2/SC(=S)N(CC(=O)O)C2=O)c1C,99.1,i,i,20.5,i,i
NC(=O)c1c(NC(=O)c2ccncc2)sc2c1CCCC2,nt,i,i,i,73.2,i
Cc1ccc(OCC(=O)NNC(=S)NC(=O)c2cccs2)c(C)c1,98.2,i,i,i,i,i
COc1ccc(Cn2nnnc2C(C(C)C)N2CCN(c3ccccc3OC)CC2)cc1 (centres undefined),nt,i,i,i,i,i
SMILES,ALR H2O2 inh,ATG4B inh,NLRP3 yeast inh,UCH37 inh,Calb FLC,NALP1 yeast inh
Cc1cc(SCc2ccc(Cl)cc2Cl)nc(=O)[nH]1,98,i,i,i,i,i
Cc1ccc(NC(=O)N2CCC(NC(=O)C(C)(C)C)CC2)cc1,i,i,i,i,i,i
COc1ccc(C=NOCC(=O)N=Nc2c(O)[nH]c3ccc(Br)cc23)cc1,nt,nt,nt,i,nt,nt
O=C(CNc1ccc(F)cc1)NN=Cc1c(O)ccc2ccccc12,nt,nt,nt,i,nt,nt
Cc1ccc(CN2CCN(N=Cc3ccco3)CC2)c(C)c1,nt,nt,nt,i,nt,nt
COc1ccccc1NC(=O)CN1CCSc2ccccc21,80.5,i,i,i,i,i
COc1ccc(C=NNC(=O)c2ccn[nH]2)cc1CN1CCOCC1,nt,nt,nt,i,nt,nt
CN(C)c1cccc(C(=O)NCc2ccccc2)c1,96,i,i,i,i,i
CCCCNC(=O)c1cc(-c2ccc(OC)c(OC)c2)on1,i,i,i,i,i,42.9
Brc1cccc(-c2n[nH]c(-c3ccccc3)n2)c1,i,i,i,i,i,29
COc1cc(C=NNC(=O)COc2ccccc2C)ccc1OC(=O)c1cccs1,nt,nt,nt,i,nt,nt
CCC(=O)Nc1cc(C(F)(F)F)ccc1N1CCOCC1,i,i,i,i,i,i
Cc1ccsc1/C=N\NC(=O)c1cc(C(C)(C)C)[nH]n1,89.4,i,i,nt,i,i
COc1cccc(C(=O)CSc2nnc(-c3ccco3)n2CC2CCCO2)c1 (centres undefined),91,i,i,i,i,i
CC(C)C(=O)c1ccc(O)c(O)c1,99,i,i,i,i,i
Cc1cccc(NC(=O)CN2CCSc3ccccc32)c1,nt,i,i,i,i,i
Cc1nc(-c2cccnc2)sc1C(=O)NN=Cc1ccccc1Cl,nt,nt,nt,i,nt,nt
COc1ccccc1N1CCN(CC(=O)Nc2sccc2C#N)CC1,nt,i,i,i,i,i
COc1cccc(-c2nnc3sc(-c4ccco4)nn23)c1,i,i,i,i,i,i
Cc1ccccc1C=NN1C(=O)CSC1=S,nt,nt,nt,i,nt,nt
Cc1cccc(-n2cc[nH]c2=S)c1,i,i,i,i,i,i
O=C(CCC1COc2ccccc2O1)NC1CCCCC1 (centres undefined),i,i,i,i,i,41
O=c1[nH]cc(O)c(=O)[nH]1,i,i,i,i,i,i
O=C(Oc1ccc(C=NNc2nc(N3CCCCC3)nc(N3CCCCC3)n2)cc1)c1ccco1,nt,nt,nt,i,nt,nt
Cc1cccc(-n2c(=S)[nH]c3c(oc4ccccc43)c2=O)c1,90,i,nt,i,?,i
SMILES,ALR H2O2 inh,ATG4B inh,NLRP3 yeast inh,UCH37 inh,Calb FLC,NALP1 yeast inh
CC(C)NC(=O)COC(=O)c1ccccc1CSC1=NCCS1,i,i,i,i,i,i
Cc1ccc(C=Nn2c(-c3ccncc3)n[nH]c2=S)cc1,nt,nt,nt,i,nt,nt
O=C(C#Cc1ccccc1)c1ccco1,i,i,i,nt,i,44
O=C1NC(=Nc2ccccc2Cl)S/C1=C\c1cccc([N+](=O)[O-])c1O,i,i,i,nt,95,i
Cc1cc(=O)n(-c2ccc(C(=O)O)cc2)[nH]1,i,i,i,i,i,i
Cc1ccc(NC(=S)N(CCN(C)C)Cc2cc3cccc(C)c3[nH]c2=O)cc1,i,i,i,i,i,i
N#Cc1ccc(Nc2ccccc2)c(N)c1,98.4,i,i,i,i,i
